From ChEMBL document CHEMBL3098023, “Rationally designed hybrid molecules with appreciable COX-2 inhibitory and anti-nociceptive activities” (Bioorg Med Chem Lett, 2014)
The source made the active and inactive calls. The calls are words filed in the database; no cut-off is given here.

Tests used:
[1] = system: Mus musculus; assay: Antinociceptive activity in Swiss albino mouse assessed as reduction in capsaicin-induced paw licking at 10 mg/kg, ip administered 30 mins prior to capsaicin-challenge; type: functional, organism-based; set-up: dose 10 mg/kg
How it was run: (§1)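 Swiss albino mice (25–35 g) of either sex, acclimatized at least 1 h, each used once; groups of 6. Treatments given ip 30 min before intraplantar capsaicin (1.6 µg in 20 µL) into right hind paw; saline (0.5 mL) control, diclofenac 25 mg/kg reference, test doses 5 or 10 mg/kg. Time spent paw licking and twitching recorded over 10 min per animal.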

[2] = system: Mus musculus; assay: Antinociceptive activity in Swiss albino mouse assessed as reduction in capsaicin-induced paw licking at 5 mg/kg, ip administered 30 mins prior to capsaicin-challenge; type: functional, organism-based; set-up: dose 5 mg/kg; how it was run: as §1
[3] = molecular target: T1, Prostaglandin G/H synthase 1 (Ovis aries, UniProt P05979); assay: Inhibition of ovine COX1 using arachidonic acid as substrate incubated for 10 mins prior to substrate addition measured after 2 mins by spectrophotometry
T1 sequence (P05979 whole entry): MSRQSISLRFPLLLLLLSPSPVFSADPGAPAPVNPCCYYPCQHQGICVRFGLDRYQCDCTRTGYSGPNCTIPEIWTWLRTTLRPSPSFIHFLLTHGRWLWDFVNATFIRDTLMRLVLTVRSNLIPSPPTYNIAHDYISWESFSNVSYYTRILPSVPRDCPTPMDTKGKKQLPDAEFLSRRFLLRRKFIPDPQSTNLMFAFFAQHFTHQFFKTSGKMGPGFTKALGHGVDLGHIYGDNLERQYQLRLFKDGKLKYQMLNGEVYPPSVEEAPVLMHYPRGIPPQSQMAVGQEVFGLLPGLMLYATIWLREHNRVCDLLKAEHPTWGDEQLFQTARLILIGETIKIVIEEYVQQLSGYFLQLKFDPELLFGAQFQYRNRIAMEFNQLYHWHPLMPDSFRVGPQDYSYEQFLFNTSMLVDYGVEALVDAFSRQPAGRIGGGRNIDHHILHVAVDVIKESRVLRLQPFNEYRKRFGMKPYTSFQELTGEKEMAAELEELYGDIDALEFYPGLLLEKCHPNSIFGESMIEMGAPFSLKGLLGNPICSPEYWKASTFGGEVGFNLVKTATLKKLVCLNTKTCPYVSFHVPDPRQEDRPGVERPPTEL
How it was run: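 Ovine COX-1 with heme, preincubated 10 min at 37 °C with inhibitor at 10^-3 to 10^-6 M. Arachidonic acid reaction for 2 min, stopped with 1 M HCl, then stannous chloride. Prostaglandin quantified by competitive EIA with AChE tracer, Ellman's reagent read at 420 nm. Heat-inactivated enzyme for background. Run in duplicate; IC50 fitted from % inhibition against concentration.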

[4] = system: Mus musculus; assay: Antinociceptive activity in Swiss albino mouse assessed as reduction in capsaicin-induced paw licking at 25 mg/kg, ip administered 30 mins prior to capsaicin-challenge; type: functional, organism-based; set-up: dose 25 mg/kg; how it was run: as §1
[5] = molecular target: T2, Prostaglandin G/H synthase 1 (Ovis aries) (UniProt P05979); assay: Inhibition of ovine COX1 using arachidonic acid as substrate at 10^-8 to 10^-5 M incubated for 10 mins prior to substrate addition measured after 2 mins by spectrophotometry
T2 sequence (whole entry): T1 sequence (P05979 whole entry)
How it was run: (§2)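 Human recombinant COX-2 or ovine COX-1 with heme in reaction buffer, preincubated with inhibitor 10 min at 37 °C. Arachidonic acid then added for 2 min, stopped with 1 M HCl, followed by stannous chloride. Prostaglandin measured by AChE-tracer EIA, 18 h at room temperature, Ellman's development, absorbance at 420 nm. Boiled enzyme as background. Duplicates; IC50 from % inhibition versus concentration plot.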

[6] = molecular target: T3, Prostaglandin G/H synthase 2 (Homo sapiens) (UniProt P35354); assay: Inhibition of human recombinant COX2 using arachidonic acid as substrate at 10^-8 to 10^-5 M incubated for 10 mins prior to substrate addition measured after 2 mins by spectrophotometry; how it was run: as §2
T3 sequence (whole entry): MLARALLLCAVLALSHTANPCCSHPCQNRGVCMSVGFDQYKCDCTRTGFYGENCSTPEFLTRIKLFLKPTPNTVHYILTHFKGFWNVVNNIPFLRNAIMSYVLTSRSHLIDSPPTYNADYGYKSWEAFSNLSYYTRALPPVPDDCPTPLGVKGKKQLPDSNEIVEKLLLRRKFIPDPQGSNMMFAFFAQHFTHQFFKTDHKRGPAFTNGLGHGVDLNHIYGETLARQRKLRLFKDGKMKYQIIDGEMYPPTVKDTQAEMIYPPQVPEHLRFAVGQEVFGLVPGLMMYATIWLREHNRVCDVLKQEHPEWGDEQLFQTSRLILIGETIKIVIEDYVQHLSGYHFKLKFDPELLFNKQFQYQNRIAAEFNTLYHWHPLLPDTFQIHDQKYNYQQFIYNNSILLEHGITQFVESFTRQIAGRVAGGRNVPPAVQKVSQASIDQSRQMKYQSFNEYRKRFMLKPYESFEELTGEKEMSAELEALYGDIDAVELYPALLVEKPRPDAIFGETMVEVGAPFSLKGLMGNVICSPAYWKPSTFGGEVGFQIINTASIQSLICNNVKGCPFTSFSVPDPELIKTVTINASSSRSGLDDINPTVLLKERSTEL

| SMILES | Activity [1] | Activity [2] | IC50 [3] | Activity [4] | inhibition [5] | inhibition [6] |
| --- | --- | --- | --- | --- | --- | --- |
| O=C1/C(=C\c2cn(CCCOc3cc(O)c4c(=O)cc(-c5ccccc5)oc4c3)c3ccccc23)c2ccccc2N1c1c(Cl)cccc1Cl | Active | Active | 115 µM |  |  |  |
| CC1=NN(c2cccc(Cl)c2)C(=O)/C1=C\c1cn(CCCOc2cc(O)c3c(=O)cc(-c4ccccc4)oc3c2)c2ccccc12 | Active | inactive | 118 µM |  |  |  |
| O=C(O)Cc1ccccc1Nc1c(Cl)cccc1Cl |  |  |  | Active |  |  |
| O=C1Nc2ccccc2/C1=C/c1cn(CCCCOc2cc(O)c3c(=O)cc(-c4ccccc4)oc3c2)c2ccccc12 |  |  |  |  | inactive | inactive |
| O=C1Nc2ccccc2/C1=C/c1cn(CCCOc2cc(O)c3c(=O)cc(-c4ccccc4)oc3c2)c2ccccc12 | inactive | inactive | 102 µM |  |  |  |
| CC1=NN(c2cccc(Cl)c2)C(=O)/C1=C\c1cn(CCCCOc2cc(O)c3c(=O)cc(-c4ccccc4)oc3c2)c2ccccc12 | Active | Active | 90 µM |  |  |  |
| O=C1/C(=C\c2cn(CCCCOc3cc(O)c4c(=O)cc(-c5ccccc5)oc4c3)c3ccccc23)c2ccccc2N1c1c(Cl)cccc1Cl |  |  |  |  | inactive | inactive |
| O=c1cc(-c2ccccc2)oc2cc(O)cc(O)c12 [CHRYSIN] |  |  | 39.3 µM |  |  |  |
